Experimental findings from ChEMBL document CHEMBL2040828 (J Med Chem, 2012) are described below.

The source made the active and inactive calls. No cut-off for these calls is given here.

Data set [1] in a line: Irreversible inhibition of hepatitis C virus NS5B polymerase. More on the design: species or system Hepacivirus hominis.
In data set [2] the test system is Hepatitis C virus. In words: Antiviral activity against HCV by cell based replicon assay. The class given is functional, organism-based, Hepacivirus hominis.
The nature of data set [3]: AUC in rat at 10 mg/kg, po. Conditions: plasma. The arrangement: dose 10 mg/kg, route oral. It is filed as ADME, organism-based. The procedure, abridged:
(§1)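 Single-dose pharmacokinetics: rats were dosed at 10 mg/kg, and monkeys and dogs at 3 mg/kg. Oral AUC, clearance, half-life and bioavailability were determined. All doses were given in 0.4% MC vehicle.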

In data set [4] the test system is Hepacivirus hominis. In words: Binding affinity to hepatitis C virus NS5B polymerase assessed as covalent bonding with cysteine-366 residue by mass spectroscopy analysis.
Data set [5] can be described thus: Oral bioavailability in rat at 10 mg/kg. Conditions: in vivo. It is filed as ADME, organism-based. The procedure, abridged:
as §1

A short description of data set [6]: Half life in rat at 10 mg/kg, iv. The class given is ADME, organism-based. The arrangement: dose 10 mg/kg, route intravenous. Conditions: in vivo. The procedure, abridged: as §1
Data set [7] is described as follows: Clearance in rat at 10 mg/kg. The arrangement: dose 10 mg/kg. The class given is ADME, organism-based. Conditions: in vivo. The procedure, abridged: as §1
The nature of data set [8]: Drug level in rat liver at 10 mg/kg, iv after 6 hrs. Conditions: read-out: Drug uptake. The class given is ADME, organism-based. More on the design: dose 10 mg/kg, route intravenous.
Data set [9] in a line: AUC in monkey at 3 mg/kg, po. The class given is ADME, organism-based, Macaca mulatta. More on the design: dose 3 mg/kg, route oral. Conditions: rhesus monkey, plasma. The procedure, abridged:
as §1

Data set [10] can be described thus: Oral bioavailability in monkey at 3 mg/kg. Conditions: rhesus monkey, in vivo. It is filed as ADME, organism-based, Macaca mulatta. The procedure, abridged: as §1
The nature of data set [11]: Half life in monkey at 3 mg/kg, iv. It is filed as ADME, organism-based, Macaca mulatta. More on the design: dose 3 mg/kg, route intravenous. Conditions: rhesus monkey, in vivo. The procedure, abridged:
as §1

Data set [12] is described as follows: Clearance in monkey at 3 mg/kg. Conditions: rhesus monkey, in vivo. It is filed as ADME, organism-based, Macaca mulatta. The arrangement: dose 3 mg/kg. The procedure, abridged: as §1
A short description of data set [13]: AUC in dog at 3 mg/kg, po. More on the design: dose 3 mg/kg, route oral. The class given is ADME, organism-based, Canis lupus familiaris. Conditions: plasma. The procedure, abridged: as §1
The nature of data set [14]: Oral bioavailability in dog at 3 mg/kg. The class given is ADME, organism-based, Canis lupus familiaris. Conditions: in vivo. The procedure, abridged: as §1
A short description of data set [15]: Half life in dog at 3 mg/kg, iv. It is filed as ADME, organism-based, Canis lupus familiaris. The arrangement: dose 3 mg/kg, route intravenous. Conditions: in vivo. The procedure, abridged:
as §1

The nature of data set [16]: Clearance in dog at 3 mg/kg. It is filed as ADME, organism-based, Canis lupus familiaris. More on the design: dose 3 mg/kg. Conditions: in vivo. The procedure, abridged: as §1
Data set [17] deals with Plasma. In words: Metabolic stability in rat plasma up to 3 hrs. The class given is ADME, cell-free.
Data set [18] concerns Plasma. In words: Metabolic stability in monkey plasma up to 3 hrs. Conditions: rhesus monkey. The class given is ADME, cell-free, Macaca mulatta.
Data set [19] has as its system Plasma. In words: Metabolic stability in dog plasma up to 3 hrs. The class given is ADME, cell-free, Canis lupus familiaris.
The test system of data set [20] is Plasma. In words: Metabolic stability in human plasma up to 3 hrs. It is filed as ADME, cell-free.
In data set [21] the target is Cytochrome P450 2D6 (Homo sapiens, UniProt P10635). In words: Inhibition of CYP2D6 up to 30 uM. It is filed as ADME.
The target of data set [22] is Cytochrome P450 3A4 (Homo sapiens, UniProt P08684). In words: Inhibition of CYP3A4 up to 30 uM. It is filed as ADME.
Data set [23] addresses Cytochrome P450 2C9 (Homo sapiens, UniProt P11712). In words: Inhibition of CYP2C9 up to 30 uM. The class given is ADME.
Data set [24] can be described thus: Induction of cytochrome P450 activity at 10 uM. It is filed as ADME.
Data set [25] has as its target T1, Lupus La protein (Homo sapiens, UniProt P05455).
T1 sequence (P05455 whole entry): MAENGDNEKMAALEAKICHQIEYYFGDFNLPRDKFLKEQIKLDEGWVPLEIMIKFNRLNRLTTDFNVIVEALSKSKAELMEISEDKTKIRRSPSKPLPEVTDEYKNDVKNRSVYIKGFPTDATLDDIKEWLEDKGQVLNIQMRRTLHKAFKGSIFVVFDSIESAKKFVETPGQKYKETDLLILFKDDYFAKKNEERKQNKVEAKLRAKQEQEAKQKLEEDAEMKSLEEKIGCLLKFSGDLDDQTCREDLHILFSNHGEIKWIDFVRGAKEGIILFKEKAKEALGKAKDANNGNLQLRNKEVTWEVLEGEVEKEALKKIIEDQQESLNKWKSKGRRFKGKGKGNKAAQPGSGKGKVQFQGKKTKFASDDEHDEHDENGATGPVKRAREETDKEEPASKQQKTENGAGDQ
In words: Binding affinity to human La antigen by NMR based ALARM assay. The class given is ADME. The procedure, abridged:
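NMR-based ALARM assay. The compound was incubated with human La antigen, and NMR was used to monitor reaction with the antigen's reactive thiols.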

The subject of data set [26] is Salmonella typhimurium. In words: Mutagenic activity in Salmonella typhimurium by mini-AMES test in presence of S9 fraction. The class given is toxicity, organism-based. Conditions: salmonella enterica subsp. enterica serovar typhimurium.
Data set [27] relates to Salmonella typhimurium. In words: Mutagenic activity in Salmonella typhimurium by mini-AMES test in absence of S9 fraction. Conditions: salmonella enterica subsp. enterica serovar typhimurium. It is filed as toxicity, organism-based.
Data set [28] in a line: Mutagenic activity in micronuclei assessed as induction of chromosomal damage.

Cytochrome P450 2C9, sequence (P11712 whole entry): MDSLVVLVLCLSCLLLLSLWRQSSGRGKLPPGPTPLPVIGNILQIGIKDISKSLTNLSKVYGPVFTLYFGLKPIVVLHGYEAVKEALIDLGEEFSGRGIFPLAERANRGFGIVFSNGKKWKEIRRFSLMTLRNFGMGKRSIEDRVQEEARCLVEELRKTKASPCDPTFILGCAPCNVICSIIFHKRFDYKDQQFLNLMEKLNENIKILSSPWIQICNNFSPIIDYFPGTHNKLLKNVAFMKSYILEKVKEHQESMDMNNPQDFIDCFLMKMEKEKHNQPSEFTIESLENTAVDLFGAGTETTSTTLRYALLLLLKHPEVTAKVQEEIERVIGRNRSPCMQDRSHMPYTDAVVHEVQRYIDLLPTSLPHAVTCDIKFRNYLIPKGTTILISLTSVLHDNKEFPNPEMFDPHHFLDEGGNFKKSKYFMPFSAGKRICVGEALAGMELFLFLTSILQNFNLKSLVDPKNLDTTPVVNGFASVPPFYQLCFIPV
Cytochrome P450 2D6, sequence (P10635 whole entry): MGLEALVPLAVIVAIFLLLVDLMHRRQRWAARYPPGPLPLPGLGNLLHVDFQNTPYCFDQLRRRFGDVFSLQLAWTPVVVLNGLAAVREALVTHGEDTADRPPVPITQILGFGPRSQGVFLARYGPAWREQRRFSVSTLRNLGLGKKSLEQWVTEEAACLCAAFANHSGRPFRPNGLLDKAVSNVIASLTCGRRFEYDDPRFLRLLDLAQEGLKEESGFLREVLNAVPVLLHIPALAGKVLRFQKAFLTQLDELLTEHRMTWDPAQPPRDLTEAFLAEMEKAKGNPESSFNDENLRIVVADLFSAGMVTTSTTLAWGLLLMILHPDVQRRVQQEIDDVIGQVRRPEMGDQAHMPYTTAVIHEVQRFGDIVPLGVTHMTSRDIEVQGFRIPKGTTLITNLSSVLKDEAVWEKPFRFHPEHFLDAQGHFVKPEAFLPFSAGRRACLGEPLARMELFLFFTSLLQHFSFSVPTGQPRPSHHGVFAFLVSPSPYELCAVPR
Cytochrome P450 3A4, sequence (P08684 whole entry): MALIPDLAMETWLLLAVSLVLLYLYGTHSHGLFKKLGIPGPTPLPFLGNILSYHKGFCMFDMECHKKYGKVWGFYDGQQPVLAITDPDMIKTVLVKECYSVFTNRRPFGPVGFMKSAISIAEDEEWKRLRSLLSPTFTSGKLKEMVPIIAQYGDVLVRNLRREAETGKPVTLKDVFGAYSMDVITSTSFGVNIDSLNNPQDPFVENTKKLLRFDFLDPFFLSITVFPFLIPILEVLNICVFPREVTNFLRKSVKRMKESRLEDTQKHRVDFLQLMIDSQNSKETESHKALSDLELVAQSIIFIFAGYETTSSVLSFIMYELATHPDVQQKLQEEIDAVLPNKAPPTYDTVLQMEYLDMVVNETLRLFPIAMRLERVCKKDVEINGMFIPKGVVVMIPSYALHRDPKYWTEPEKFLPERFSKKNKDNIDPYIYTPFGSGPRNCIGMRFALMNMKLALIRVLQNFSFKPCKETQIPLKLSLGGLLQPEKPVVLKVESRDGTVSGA

In [1], `Cc1ccc2c(c1)c(-c1ccc[nH]c1=O)c(C(=O)NS(C)(=O)=O)n2Cc1cc([N+](=O)[O-])ccc1F` yielded an IC50 of 6 nM. Besides, the EC50 in [2] was determined as 1 nM. For the same compound, in data set [3], the AUC was found to be 190 nM·h. Moreover, the result in data set [4] was Active.
On to `Cc1ccc2c(c1)c(-c1ccc[nH]c1=O)c(C(=O)NS(=O)(=O)N(C)C)n2Cc1cc([N+](=O)[O-])ccc1F`, for which it took 5 nM to reach half-maximal inhibition in data set [1] (IC50). This compound also registered an EC50 in data set [2] of 0.5 nM.
Consider `Cc1ccc2c(c1)c(-c1ccc[nH]c1=O)c(C(=O)NS(=O)(=O)C1CC1)n2Cc1cc(S(=O)(=O)C(F)(F)F)ccc1Cl`, for which, in data set [1], inhibition was half-maximal at 46 nM (IC50). The compound also displayed an EC50 in [2] of 900 nM.
The compound `CCc1ccc2c(c1)c(-c1ccc[nH]c1=O)c(C(=O)O)n2Cc1cc([N+](=O)[O-])ccc1F` returned an IC50 in [1] of 5 nM. This compound showed an EC50 in data set [2] of 1 nM. Further, the AUC in [3] was 18000 nM·h; in data set [9], 3400 nM·h; in [13], 11000 nM·h. In addition, the bioavailability in data set [5] stood at 37%; in data set [10], 30%; in data set [14], 95%. The half-life was 8.2 h in data set [6], 1.3 h in [11] and 1.2 h in [15]. For the same compound, the clearance in data set [7] is 0.48 L/h/kg; in [12] it was 0.6 L/h/kg; in data set [16], 0.6 L/h/kg. Further, the concentration at 6 h in [8] stood at 0.46 µM. The Stability result in data set [17], in data set [18], in data set [19] and in data set [20] was “Stable” throughout. Further, the “inhibition (INH)” value in [21], in data set [22] and in [23] was “Not Active” each time. Moreover, the Activity result in [24] was “Not Active”; in data set [25], “Not Active”; in [26], “Non-toxic”; in data set [27], “Non-toxic”; in data set [28], “Non-toxic”.
`Cc1ccc2c(c1)c(-c1ccc(C)[nH]c1=O)c(C(=O)NS(C)(=O)=O)n2Cc1cc([N+](=O)[O-])ccc1F` returned an IC50 in data set [1] of 6 nM. Besides, a half-maximal response in data set [2] (EC50) required 8 nM.
As to `Cc1ccc2c(c1)c(-c1ccc[nH]c1=O)c(C(=O)NS(=O)(=O)C1CC1)n2Cc1cc(C(N)=O)ccc1F`, the IC50 in data set [1] turned out to be 4 nM. The response in [2] was half-maximal at 140 nM (EC50).
In data set [1], `Cc1ccc2c(c1)c(-c1ccc[nH]c1=O)c(C(=O)NS(=O)(=O)C1CC1)n2Cc1cc(S(N)(=O)=O)ccc1F` showed an IC50 of 5 nM. Besides, in data set [2], the midpoint of the response, the EC50, lay at 550 nM.
For the compound `CCc1ccc2c(c1)c(-c1ccc[nH]c1=O)c(C(=O)NS(=O)(=O)C1CC1)n2Cc1cc(S(N)(=O)=O)c(Cl)cc1Cl`, in data set [1], the IC50 was found to be 6 nM. Further, in [2], the EC50 worked out at 1400 nM.
In [1], `Cc1ccc2c(c1)c(-c1ccc[nH]c1=O)c(C(=O)NS(=O)(=O)C1CC1)n2Cc1ccnc(N)c1` returned a half-maximal inhibitory concentration (IC50) of 6 nM. The compound also displayed an EC50 in [2] of 500 nM.
In the case of `Cc1ccc2c(c1)c(-c1ccc[nH]c1=O)c(C(=O)NS(=O)(=O)C1CC1)n2Cc1cccc(C)c1F`, the IC50 in data set [1] is 4 nM. In data set [2], this compound showed an EC50 of 380 nM.
Regarding `Cc1ccc2c(c1)c(-c1ccc[nH]c1=O)c(C(=O)NS(=O)(=O)C1CC1)n2Cc1cc([N+](=O)[O-])ccc1F`, the IC50 in [1] turned out to be 6 nM. The same compound gave an EC50 in [2] of 1 nM. The AUC in [3] was 10 nM·h.
`Cc1ccc2c(c1)c(-c1ccc[nH]c1=O)c(C(=O)NS(=O)(=O)C1CC1)n2Cc1ccccc1F` returned an IC50 in data set [1] of 5 nM. Also, the 50% effective concentration (EC50) in data set [2] worked out at 50 nM.
Taken in the same sequence, the figures for `O=C(NS(=O)(=O)C1CC1)c1c(-c2ccc[nH]c2=O)c2cc(F)ccc2n1Cc1cc([N+](=O)[O-])ccc1F` were 5 nM and 6 nM.
In [1], `CC(C)(C)c1ccc2c(c1)c(-c1ccc[nH]c1=O)c(C(=O)NS(=O)(=O)C1CC1)n2Cc1cc([N+](=O)[O-])ccc1F` yielded an IC50 of 6 nM. In data set [2], this compound gave an EC50 of 10 nM.
For `Cc1ccc2c(c1)c(-c1ccc[nH]c1=O)c(C(=O)NS(=O)(=O)C1CC1)n2Cc1c(F)c(F)cc(S(C)(=O)=O)c1F`, it took 14 nM to reach half-maximal inhibition in [1] (IC50). In addition, in data set [2], a half-maximal effect (EC50) was put at 270 nM.
The compound `Cc1ccc2c(c1)c(-c1ccc[nH]c1=O)c(C(=O)NS(=O)(=O)C1CC1)n2Cc1cc(C#N)ccc1F` showed an IC50 in [1] of 9 nM. The compound also showed an EC50 in data set [2] of 220 nM.
In the case of `O=C(NS(=O)(=O)C1CC1)c1c(-c2ccc[nH]c2=O)c2cc(Cl)ccc2n1Cc1cc([N+](=O)[O-])ccc1F`, the IC50 in data set [1] was 6 nM. This compound gave an EC50 in data set [2] of 5 nM. For the same compound, in data set [3], the AUC was determined as 300 nM·h.
In [1], `CCc1ccc2c(c1)c(-c1ccc[nH]c1=O)c(C(=O)NS(=O)(=O)C1CC1)n2Cc1cc(S(C)(=O)=O)c(C#N)cc1F` showed an IC50 of 3 nM. The compound also showed an EC50 in data set [2] of 3 nM.
